Assay results: ChEMBL document CHEMBL4513216, “Probing the Open Global Health Chemical Diversity Library for Multistage-Active Starting Points for Next-Generation Antimalarials” (ACS Infect Dis, 2020)

Assay: Toxicity liver stage against HepG2, at 10uM
Format: cell-based
Set-up: test concentration 10 uM, cell line HepG2-A16-CD81EGFP
Details: human, HepG2-A16-CD81EGFP cells; read-out: INHIBITION
In short: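 Uninfected HepG2-A16-CD81EGFP cells, 3 × 10^3 per well, 1536-well, plated on prespotted compound at 10 μM final, parasite-free screening media added to match infected plates; puromycin 10 μM positive, DMSO 0.5% negative; run in parallel with 48 h PbLuc assay at 37 °C, 5% CO2; viability by CellTiter-Glo luminescence, normalized to controls.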

Compound	cytotoxicity at 10 µM [%]
Cc1nc(NCc2noc(C3CCCO3)n2)c2ccsc2n1 (stereo unspecified)	49.9
O=c1n(CCSCc2ccccc2Br)nc2ccccn12	-3.95
CS(=O)(=O)c1ccc(-c2c[nH]c([C@@H]3COCCN3)n2)cc1	5.29
Nc1cccnc1N1CCC(C(F)(F)F)CC1	8.19
CC(=O)N1CCOCC2(CCCNC2)C1 (stereo unspecified)	0.081
O=C(CSc1ccccc1)Nc1cnn(CC(=O)N2CCCO2)c1	-0.969
CCN(Cc1ccncc1)Cc1cn(-c2ccccc2)nn1	-49.8
CC(C)c1nc(CN(C)Cc2ncccc2C(=O)O)cs1	-15.3
O=C(CCn1ccc2cc(Br)ccc21)NC[C@@H]1CCCN2CCCC[C@H]12	8.35
O=C(NCc1cc(=O)n2c(n1)CN(CC1CC1)CCC2)c1ccsc1	-103
Cc1ccc(CN2CCOC3(COCCN(CCN(C)C)C3)C2)o1 (stereo unspecified)	-1.65
COc1ccc(F)cc1C[S+]([O-])CC(=O)NCc1ccccc1C (stereo unspecified)	-0.907
CN(CCC#N)C(=O)Cc1csc(-c2ncccn2)n1	-0.343
COc1c(C)cnc(CSc2nnc(N)s2)c1C	10.1
O=C(NCc1ccco1)N1CCCCC1c1nc(C2CC2)no1 (stereo unspecified)	-7.86
CC(C)c1nn(C)c(N(C)C)c1CNCCC(=O)NC1CCCCC1	-2.89
O=C(C1CCC1)N1C[C@@H](c2ccsc2)[C@@H]2CN(C3CCCCC3)CC[C@@H]21	1.32
CC(C)(C)CNCC1(O)CCCN(Cc2ccccc2F)C1=O (stereo unspecified)	9.04
COc1ccc(CNc2cccnc2-n2cccn2)c(OC)c1OC	5.69
COc1ccccc1-n1nc(CC(C)C)nc1CSc1nnc(N)s1	1.62
COC(=O)C(O)C1CCN(Cc2cccc(-n3cccn3)c2)CC1 (stereo unspecified)	-16.5
Cc1ccc(CNCC2CCCn3ccnc32)s1 (stereo unspecified)	-15.1
COc1cc(N2C[C@H]3CN(C(=O)c4cccnc4)C[C@H]3C2)ncn1	-141

Compound	cytotoxicity at 10 µM [%]
O=C(NCC(F)F)c1cc(-c2ccccc2)nc2ncnn12	-3.37
Cc1occc1C(=O)NCCOc1ccc(C(F)(F)F)cn1	-7.62
CC(C)Cc1noc(CN2CCCN(C(=O)c3ccccc3Cl)CC2)n1	-5.95
Cc1cnc(CN2CCCC(c3cc(C)[nH]n3)C2)cn1 (stereo unspecified)	0.802
COCCN1CCCN(C(=O)NC(C)Cn2ccnc2)CC1 (stereo unspecified)	-9.29
O=C(c1cc(Br)ccc1-n1cnnn1)N1CCCCC1	-1.25
Cc1cc(C(O)CCNC(=O)COc2ccccc2C)c(C)o1 (stereo unspecified)	2.86
COc1cccc(-c2ccnc(C3CCNCC3)c2)c1	56.4
CNC(=O)[C@H]1C[C@@H]2CN(C(=O)c3ccco3)C[C@@H]2N1S(C)(=O)=O	-10.2
COc1ccc(CC(=O)N2C[C@@H]3COC[C@]3(CN(C)C)C2)cc1	-3.01
CN(Cc1ccccn1)C(=O)C(c1ccccc1)N1CCSCC1 (stereo unspecified)	-9.71
O=C(c1cccnc1O)N1CCOC(Cc2cccc(C(F)(F)F)c2)C1 (stereo unspecified)	2.26
CSCC[C@@H](CO)n1ccnc1-c1ccncc1	7.21
COc1ccccc1OCc1cc(C(=O)N2CC(O)C2)n[nH]1	-1.02
CC1(C(N)=O)CN(S(=O)(=O)c2cccc(F)c2)CCO1 (stereo unspecified)	6.73
O=c1[nH]nc(C2CC2)n1-c1cccc(Cl)c1	-3.11
O=C1CCC(c2ccc(Cl)cc2)=NN1CN1CCSCC1	34.4
Cc1ccc(NC2CCN(C(=O)C(C(C)C)n3cncn3)CC2)nn1 (stereo unspecified)	-3.01
CN(C)C1(C(=O)NC2CCC(Oc3ccccc3C#N)CC2)CCC1 (stereo unspecified)	9.92
Cc1ccc(CN(CCCN(C)C)Cc2cnc(N(C)C)nc2)o1	2.26
CC(=O)N(Cc1noc(C)n1)C1CCN(Cc2ncc(C(C)C)o2)C1 (stereo unspecified)	-13.2
CN(CCn1cccn1)S(=O)(=O)c1cccc(F)c1C#N	3.41
COC1CCCN(C(=O)NCCCF)C1 (stereo unspecified)	0.215
